Test results: ChEMBL document CHEMBL1269005, “Synthesis and biological evaluation of polyenylpyrrole derivatives as anticancer agents acting through caspases-dependent apoptosis” (J Med Chem, 2010)
Activity calls are given as the source filed them. The calls are words filed in the database; no cut-off is given here.

Experiments:
[1] = test system: A549; assay: Cytotoxicity against human A549 cells after 48 hrs by alamar blue assay; assay type: functional, cell-based; conditions: A549, 48 h
[2] = test system: A549; assay: Induction of apoptosis in human A549 cells assessed as blockade of sub-G1 phase increase at 5 uM after 36 hrs using propidium iodide staining by flow cytometry in presence of N-acetyl-cysteine; assay type: functional, cell-based
In short: (§1)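 Ethanol-fixed cells stained with RNase (200 μg/mL) and PI (10 μg/mL) 30 min; sub-G1 population by flow cytometry on ≥10 000 cells; mean ± SE of three experiments.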

[3] = test system: A549; assay: Induction of apoptosis in human A549 cells assessed as increase of Bax protein level at 5 uM after 36 hrs by Western blotting; assay type: functional, cell-based
In short: (§2)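 A549 cells exposed 0-10 μM or 0.1% DMSO for 36 h; lysed in SDS sample buffer, boiled, SDS-PAGE, PVDF transfer, blocked in 5% milk PBST, primary antibody overnight, HRP secondary with chemiluminescence. Probed for pro-caspase 3, pro-caspase 9, PARP, Bcl-2, Bax, Bak, actin. One of three repeats shown.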

[4] = test system: A549; assay: Induction of apoptosis in human A549 cells assessed as loss of mitochondrial cytochrome c at 5 uM after up to 48 hrs by Western blotting; assay type: functional, cell-based
In short: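 A549 cells treated 5 μM or 0.1% DMSO for 36 or 48 h. Cells homogenized in sucrose/HEPES buffer A on ice, then spun at 750g twice and 10000g for 60 min at 4 °C; pellet taken as mitochondrial fraction, supernatant as cytosolic. Cytochrome c in each fraction by Western blot. One of three repeats shown.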

[5] = test system: A549; assay: Induction of apoptosis in human A549 cells assessed as decrease of procaspase-9 level after 36 hrs by Western blotting; assay type: functional, cell-based; in short: as §2
[6] = test system: A549; assay: Cell cycle arrest in human A549 cells assessed as accumulation at sub-G1 phase after 48 hrs using propidium iodide staining by flow cytometry; assay type: functional, cell-based
In short: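 A549 cells treated 0-5 μM (0.31-5 μM) or 0.1% DMSO vehicle for 48 h. 5 × 10^5 cells fixed in 70% ethanol on ice ≥2 h, stained with RNase (200 μg/mL) and PI (10 μg/mL) 30 min at room temperature; sub-G1 fraction by flow cytometry, ≥10 000 cells per sample; mean ± SE of three experiments.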

[7] = Cytotoxicity against human BEAS2B cells uo to 80 uM after 48 hrs by alamar blue assay; assay type: cell-based; conditions: beas-2b
In short: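 Beas-2b cells seeded at 5000/well in RPMI 1640 + 10% FBS, 24 h at 37 °C, 5% CO2; then treated 0-80 μM in triplicate per concentration, 0.1% DMSO final, 48 h. Viability read by Alamar Blue per manufacturer's protocol; mean ± SE of three separate experiments.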

[8] = test system: A549; assay: Induction of apoptosis in human A549 cells assessed as loss of mitochondria membrane potential at 5 uM after up to 48 hrs using 3,3'-diethyloxacarbocyanine iodide staining by flow cytometry; assay type: functional, cell-based
In short: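 A549 cells treated with 5 μM or 0.1% DMSO for indicated times; 5 × 10^5 cells stained with 50 nM DiOC2(3), 15 min, 37 °C, dark, washed in cold PBS. Flow cytometry, excitation 488 nm, emission 525 nm (FL-1); low-uptake cells scored as mitochondrial damage against untreated controls. One of three repeats shown.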

[9] = test system: A549; assay: Induction of autophagy in human A549 cells assessed as acridine orange stain incorporation at 5 uM after 24 hrs by fluorescence microscopic analysis; assay type: functional, cell-based
[10] = test system: A549; assay: Induction of apoptosis in human A549 cells assessed as increase of Bak protein level at 5 uM after 36 hrs by Western blotting; assay type: functional, cell-based; in short: as §2
[11] = test system: A549; assay: Induction of apoptosis in human A549 cells assessed as cleavage of caspase-8 at 5 uM after 36 hrs by Western blotting; assay type: functional, cell-based
[12] = test system: A549; assay: Induction of apoptosis in human A549 cells assessed as decrease of procaspase-3 level after 36 hrs by Western blotting; assay type: functional, cell-based; in short: as §2
[13] = test system: A549; assay: Induction of apoptosis in human A549 cells assessed as reduction of Bcl-2 protein level at 5 uM after 36 hrs by Western blotting; assay type: functional, cell-based; in short: as §2
[14] = test system: A549; assay: Induction of apoptosis in human A549 cells assessed as increase in DNA breaks at 5 uM after 24 hrs by flow cytometry based TUNEL assay; assay type: functional
In short: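 A549 cells exposed to 5 μM for various times. 5 × 10^5 cells fixed in 1% paraformaldehyde and 70% ethanol, TdT reaction with DIG-dUTP 30 min at 37 °C, anti-DIG-fluorescein 30 min in the dark, then PI (5 μg/mL) plus RNase A (100 μg/mL) 30 min; fluorescence by flow cytometry. One of three repeats shown.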

[15] = test system: A549; assay: Induction of apoptosis in human A549 cells assessed as cleavage of PARP at 5 uM after 36 hrs by Western blotting; assay type: functional, cell-based
[16] = test system: A549; assay: Induction of apoptosis in human A549 cells assessed as blockade of sub-G1 phase increase at 5 uM after 36 hrs using propidium iodide staining by flow cytometry in presence of Z-VAD-fmk; assay type: functional, cell-based; in short: as §1
[17] = test system: A549; assay: Induction of apoptosis in human A549 cells assessed as blockade of sub-G1 phase increase at 5 uM after 36 hrs using propidium iodide staining by flow cytometry in presence of 4,4'-diisothiocyano- 2,2'-stilbenedisulfonic acid; assay type: functional, cell-based; in short: as §1
[18] = test system: A549; assay: Induction of apoptosis in human A549 cells assessed as increase of p53 protein level at 5 uM after 2 hrs by Western blotting; assay type: functional, cell-based
In short: (§3)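 A549 cells given 5 μM or 0.1% DMSO for 0-16 h; SDS lysates run on SDS-PAGE, transferred to PVDF, blocked in 5% milk PBST, primary antibody overnight, HRP secondary and chemiluminescence. p53, p21 and actin probed; one of three repeats shown.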

[19] = test system: Mus musculus; assay: Toxicity in human A549 cells xenografted BALB/c nude mouse assessed as histological changes in kidney at 3 mg/kg, sc qd for 5 days; assay type: organism-based; set-up: dose 3 mg/kg, route subcutaneous; conditions: in vivo, 120 h
In short: (§4)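 Xenograft setting: female athymic BALB/c nu/nu mice bearing sc A549 tumors (80-120 mm3 at day 0), six per group, daily sc dosing days 0-4 in 20% Tween 80 in saline; vehicle controls. Body weight recorded three times weekly up to days 21-28. Brain, liver and kidney fixed in 4% formalin, paraffin-embedded and sectioned for histology.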

[20] = test system: Mus musculus; assay: Toxicity in human A549 cells xenografted BALB/c nude mouse assessed as change in body weight at 3 mg/kg, sc qd for 5 days; assay type: organism-based; set-up: dose 3 mg/kg, route subcutaneous; conditions: in vivo, 120 h; in short: as §4
[21] = test system: Mus musculus; assay: Toxicity in human A549 cells xenografted BALB/c nude mouse assessed as histological changes in brain at 3 mg/kg, sc qd for 5 days; assay type: organism-based; set-up: dose 3 mg/kg, route subcutaneous; conditions: in vivo, 120 h; in short: as §4
[22] = test system: A549; assay: Antitumor activity against human A549 cells xenografted in BALB/c nude mouse assessed as inhibition of tumor growth at 3 mg/kg, sc qd for 5 days; assay type: functional, organism-based; set-up: dose 3 mg/kg
In short: (§5)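 Female athymic BALB/c nu/nu mice, 6-8 weeks, 18-22 g; 1 × 10^7 A549 cells implanted sc on back. At 80-120 mm3 tumors, randomized (six per group, day 0); daily sc dosing days 0-4 in 20% Tween 80/saline, >1.5 cm from tumor; vehicle controls. Tumor L and W measured to day 21-28; TV = (L × W2)/2, RTV = TVn/TV0. Activated caspase-3 immunohistochemistry on formalin-fixed paraffin tumor sections (day 28 after inoculation).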

[23] = test system: A549; assay: Induction of apoptosis in human A549 cells assessed as increase of p53 protein level at 5 uM after 8 hrs by Western blotting; assay type: functional, cell-based; in short: as §3
[24] = test system: A549; assay: Antitumor activity against human A549 cells xenografted in BALB/c nude mouse assessed as increase in activated caspase-3 protein expression in tumor at 3 mg/kg, sc qd for 5 days by immunohistochemistry; assay type: functional, organism-based; set-up: dose 3 mg/kg; in short: as §5
[25] = test system: Mus musculus; assay: Toxicity in human A549 cells xenografted BALB/c nude mouse assessed as histological changes in liver at 3 mg/kg, sc qd for 5 days; assay type: organism-based; set-up: dose 3 mg/kg, route subcutaneous; conditions: in vivo, 120 h; in short: as §4

## COc1cc(/C=C/C=C/C=C/C=C/c2c(Cl)ccn2S(C)(=O)=O)oc(=O)c1C
[1]
  IC50: > 20 µM

## C/C=C/C=C/C=C/C=C/c1cc(OC)c(C)c(=O)o1
[1]
  IC50: > 20 µM

## COc1cc(/C(C)=C/C=C/C=C/C=C/c2[nH]ccc2Cl)oc(=O)c1
[1]
  IC50: 2.5 µM

## COc1cc(/C=C/C=C/C=C/C=C/c2ccccc2Cl)oc(=O)c1C
[1]
  IC50: > 20 µM

## COc1cc(/C(C)=C/C=C/C=C/C=C/c2[nH]ccc2Cl)oc(=O)c1C
[1]
  IC50: 5.2 µM

## COc1cc(/C=C/C=C/C=C/C=C/c2[nH]ccc2Cl)oc(=O)c1 [AUXARCONJUGATIN B]
[2]
  Activity: inactive
[3]
  Activity: inactive
[4]
  Activity: Active
[5]
  Activity: Dose-dependent effect
[6]
  Activity: Dose-dependent effect
[1]
  IC50: 0.6 µM
[7]
  Activity: Non-toxic
[8]
  Activity: Active
[9]
  Activity: inactive
[10]
  Activity: Active
[11]
  Activity: inactive
[12]
  Activity: Dose-dependent effect
[13]
  Activity: Active
[14]
  Activity: 42%
[15]
  Activity: Active
[16]
  Activity: Active
[17]
  Activity: inactive

## Cc1c(O)cc(/C=C/C=C/C=C/C=C/c2[nH]ccc2Cl)oc1=O
[1]
  IC50: > 20 µM

## O=c1cc(O)cc(/C=C/C=C/C=C/C=C/c2[nH]ccc2Cl)o1
[1]
  IC50: > 20 µM

## COc1cc(/C=C/C=C/C=C/C=C/c2sccc2Cl)oc(=O)c1
[1]
  IC50: > 20 µM

## CC\C(=C/C=C/C=C/C=C/c1[nH]ccc1Cl)c1cc(OC)c(C)c(=O)o1
[1]
  IC50: 5.6 µM

## COc1cc(/C=C/C=C/C=C/C=C/c2cccc(Cl)c2)oc(=O)c1C
[1]
  IC50: > 20 µM

## COc1cc(/C=C/C=C/C=C/C=C/c2[nH]ccc2Cl)oc(=O)c1C [AUXARCONJUGATIN A]
[1]
  IC50: 1.2 µM

## COc1cc(/C=C/C=C/C=C/C=C/c2sccc2Cl)oc(=O)c1C
[1]
  IC50: > 20 µM

## CCCCc1c(OC)cc(/C=C/C=C/C=C/C=C/c2[nH]ccc2Cl)oc1=O
[1]
  IC50: 5 µM

## CCCCc1c(OC)cc(/C(C)=C/C=C/C=C/C=C/c2[nH]ccc2Cl)oc1=O
[18]
  Activity: Active
[2]
  Activity: inactive
[3]
  Activity: inactive
[19]
  Activity: Non-toxic
[4]
  Activity: Active
[5]
  Activity: Dose-dependent effect
[20]
  Activity: Non-toxic
[21]
  Activity: Non-toxic
[6]
  Activity: Dose-dependent effect
[1]
  IC50: 0.01 µM
[7]
  Activity: Non-toxic
[8]
  Activity: Active
[9]
  Activity: inactive
[10]
  Activity: Active
[11]
  Activity: inactive
[12]
  Activity: Dose-dependent effect
[13]
  Activity: Active
[22]
  Activity: Active
[14]
  Activity: 47%
[23]
  Activity: Active
[24]
  Activity: Active
[15]
  Activity: Active
[16]
  Activity: Active
[17]
  Activity: inactive
[25]
  Activity: Non-toxic
